The test system of data set [1] is MDA-MB-231. The data set is described as follows: Antiproliferative activity against human MDA-MB-231 cells assessed as inhibition of cell growth at 10 uM incubated for 48 hrs by MTT assay. In kind it is functional. The gist of the method:
(§1)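 Single-concentration screen: cells (ATCC; 37 °C, 5% CO₂) seeded at 4 × 10⁴ per well, adhered overnight, then treated 48 h at 10 μM. Medium removed, MTT (2.5 mg mL⁻¹) added for 4 h, formazan dissolved in DMSO, absorbance read at 570 nm; percent inhibition versus untreated cells.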

Data set [2] has as its system MCF7. As to the kind of experiment: Antiproliferative activity against human MCF7 cells assessed as inhibition of cell growth at 10 uM incubated for 48 hrs by MTT assay. It is filed as functional. An outline of the steps:
as §1

Data set [3] concerns ZR-75-1. The data set is described as follows: Antiproliferative activity against human ZR-75-1 cells assessed as inhibition of cell growth at 10 uM incubated for 48 hrs by MTT assay. It is filed as functional. The gist of the method: as §1
Data set [4] has as its system MDA-MB-231. As to the kind of experiment: Antiproliferative activity against human MDA-MB-231 cells assessed as inhibition of cell growth incubated for 48 hrs by MTT assay. It is filed as functional, cell-based. As to conditions: MDA-MB-231, 48 h.
In data set [5] the test system is MCF7. The data set is described as follows: Antiproliferative activity against human MCF7 cells assessed as inhibition of cell growth incubated for 48 hrs by MTT assay. It is filed as functional, cell-based. As to conditions: MCF7, 48 h. An outline of the steps:
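MCF-7 exposed 48 h to 0.625, 1.25, 2.5, 5, 10, 20 and 40 μM. MTT (2.5 mg mL⁻¹) added for 4 h, medium removed, formazan solubilized in DMSO, absorbance at 570 nm; percent growth inhibition calculated and IC50 derived.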

In data set [6] the test system is ZR-75-1. As to the kind of experiment: Antiproliferative activity against human ZR-75-1 cells assessed as inhibition of cell growth incubated for 48 hrs by MTT assay. It is filed as functional, cell-based. As to conditions: ZR-75-1, 48 h.
The nature of data set [7]: Cytotoxicity against human MCF-10A cells assessed as inhibition of cell growth incubated for 24 hrs by MTT assay. In kind it is toxicity, cell-based. The gist of the method: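 Non-tumorigenic MCF-10A breast epithelial cells in 96-well plates (5% CO₂) exposed 24 h to 10, 50 and 100 μM. MTT (2.5 mg mL⁻¹) for 4 h, formazan dissolved in DMSO, absorbance at 570 nm; percent growth inhibition calculated to estimate IC50.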

For data set [8], the system named is MCF7. As to the kind of experiment: Induction of apoptosis in human MCF7 cells assessed as disruption of mitochondrial […] membrane potential by measuring decrease in fluorescence intensity at 5 to 20 uM incubated for 30 mins by Rhodamine123 staining based fluorescence microscopic analysis. It is filed as functional, cell-based. As to conditions: dose 5-20 µM. An outline of the steps: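 MCF-7 cells treated at 5, 10 and 20 μM; rhodamine 123 (1 μg) added 30 min before the end of treatment, cells rinsed with PBS and examined under a fluorescence microscope for loss of mitochondrial fluorescence.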

Data set [9] deals with MCF7. The data set is described as follows: Induction of autophagy in human MCF7 cells assessed as increase in autophagosome production at 5 to 20 uM by acridine orange staining based fluorescence microscopic analysis. In kind it is functional, cell-based. As to conditions: dose 5-20 µM. An outline of the steps:
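MCF-7 cells treated at 5, 10 and 20 μM, then stained with 200 nM acridine orange for 10 min at 37 °C and imaged by fluorescence microscopy.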

In data set [10] the test system is MCF7. As to the kind of experiment: Increase in reactive oxygen species production in human MCF7 cells treated with higher concentrations by DCFH-DA staining based fluorescence microscopic analysis. In kind it is functional, cell-based.
Data set [11] has as its system MCF7. The data set is described as follows: Induction of apoptosis in human MCF7 cells assessed as increase in Bax protein expression at 5 to 20 uM incubated for 48 hrs by western blot analysis. As to conditions: dose 5-20 µM. In kind it is functional, cell-based. The gist of the method:
(§2)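 MCF-7 cells (1 × 10⁶ per 100 mm dish, RPMI 1640 with 10% FBS) treated 48 h at 5, 10, 15 and 20 μM, 37 °C. RIPA lysates, Bradford-quantified, 50 μg per lane on SDS-PAGE, PVDF transfer, 5% BSA/TBST block; probed for cleaved PARP (1:1000) and Bax (1:400), band densitometry.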

Data set [12] relates to MCF7. As to the kind of experiment: Induction of apoptosis in human MCF7 cells assessed as increase in cleaved PARP protein expression at 5 to 20 uM incubated for 48 hrs by western blot analysis. It is filed as functional, cell-based. As to conditions: dose 5-20 µM. An outline of the steps: as §2
A short description of data set [13]: Metabolic stability of the compound in human liver microsomes at 5 uM measured for 30 mins in absence of NADPH by substrate depletion method based LC-MS/MS analysis. As to conditions: 0.5 h. It is filed as ADME, Microsome. An outline of the steps:
(§3)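 NADPH-free control incubations: microsomes (0.5 mg mL⁻¹) in 100 mM PBS pH 7.4 with 3.3 mM MgCl₂, no NADPH, 37 °C; compound 5 μM, 0–30 min. Acetonitrile quench with diazepam internal standard, LC-MS/MS; percent remaining versus 0 min, triplicate.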

The nature of data set [14]: Metabolic stability of the compound in monkey liver microsomes at 5 uM measured for 30 mins in absence of NADPH by substrate depletion method based LC-MS/MS analysis. In kind it is ADME, Macaca mulatta, Microsome. As to conditions: rhesus monkey, 0.5 h. The gist of the method: as §3
The nature of data set [15]: Metabolic stability of the compound in dog liver microsomes at 5 uM measured for 30 mins in absence of NADPH by substrate depletion method based LC-MS/MS analysis. In kind it is ADME, Canis lupus familiaris, Microsome. As to conditions: 0.5 h. The gist of the method: as §3
Data set [16] can be described thus: Metabolic stability of the compound in rat liver microsomes at 5 uM measured for 30 mins in absence of NADPH by substrate depletion method based LC-MS/MS analysis. In kind it is ADME, Microsome. As to conditions: 0.5 h. An outline of the steps: as §3
Data set [17] is described as follows: Metabolic stability of the compound in mouse liver microsomes at 5 uM measured for 30 mins in absence of NADPH by substrate depletion method based LC-MS/MS analysis. It is filed as ADME, Microsome. As to conditions: 0.5 h. The gist of the method: as §3
Data set [18] can be described thus: Intrinsic clearance in human liver microsomes measured per mg protein. It is filed as ADME, Microsome. An outline of the steps: (§4)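 Substrate depletion: microsomes (0.5 mg mL⁻¹ protein) in 100 mM PBS pH 7.4, 3.3 mM MgCl₂, 1.2 mM NADPH, preincubated 5 min at 37 °C; compound spiked at 5 μM, sampled at 0, 15 and 30 min. Quenched with cold acetonitrile containing diazepam internal standard, LC-MS/MS; triplicate. Log-linear plot of remaining substrate (0 min = 100%) gives parameters.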

Data set [19] is described as follows: Intrinsic clearance in monkey liver microsomes measured per mg protein. It is filed as ADME, Macaca mulatta, Microsome. As to conditions: rhesus monkey. An outline of the steps: as §4
Data set [20] can be described thus: Intrinsic clearance in mouse liver microsomes measured per mg protein. It is filed as ADME, Microsome. The gist of the method: as §4
The nature of data set [21]: Intrinsic clearance in dog liver microsomes measured per mg protein. It is filed as ADME, Canis lupus familiaris, Microsome. As to conditions: read-out: CLH. An outline of the steps: as §4
Data set [22] is described as follows: Intrinsic clearance in rat liver microsomes measured per mg protein. In kind it is ADME, Microsome. As to conditions: read-out: CLH. An outline of the steps: as §4
A short description of data set [23]: Half life in dog liver microsomes. It is filed as ADME, Canis lupus familiaris, Microsome. An outline of the steps: as §4
A short description of data set [24]: Half life in rat liver microsomes. In kind it is ADME, Microsome. The gist of the method:
as §4

Data set [25] can be described thus: Half life in mouse liver microsomes. In kind it is ADME, Microsome. The gist of the method: as §4
The nature of data set [26]: Half life in monkey liver microsomes. It is filed as ADME, Macaca mulatta, Microsome. As to conditions: rhesus monkey. The gist of the method:
as §4

A short description of data set [27]: Half life in human liver microsomes. It is filed as ADME, Microsome. The gist of the method: as §4
Data set [28] deals with MDA-MB-231. As to the kind of experiment: Antiproliferative activity against human MDA-MB-231 cells assessed as inhibition of cell growth at 1 uM incubated for 48 hrs by MTT assay. In kind it is functional. The gist of the method: (§5)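 Positive-control reference measured alongside the single-concentration screen: cells seeded at 4 × 10⁴ per well, adhered overnight, exposed 48 h to doxorubicin at 1 μM. MTT (2.5 mg mL⁻¹) added for 4 h, formazan dissolved in DMSO, absorbance at 570 nm; percent growth inhibition relative to untreated cells.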

Data set [29] relates to MCF7. As to the kind of experiment: Antiproliferative activity against human MCF7 cells assessed as inhibition of cell growth at 1 uM incubated for 48 hrs by MTT assay. In kind it is functional. The gist of the method: as §5
For data set [30], the system named is ZR-75-1. As to the kind of experiment: Antiproliferative activity against human ZR-75-1 cells assessed as inhibition of cell growth at 1 uM incubated for 48 hrs by MTT assay. It is filed as functional. The gist of the method:
as §5

The source made the active and inactive calls. The rule behind the calls is not given here.

Regarding `COc1cc(-n2cnc(-c3cc(Cl)cc(Cl)c3)n2)cc(OC)c1OC`, the inhibition at 10 µM was 17.4% in data set [1] and 0% in data set [2].

Regarding `COc1cc(-n2cnc(-c3cccc(O)c3)n2)cc(OC)c1OC`, the figures for the inhibition at 10 µM in data set [1], in data set [2] and in data set [3] were 10.4%, 32.8% and 8.54%, respectively.

As to `COc1ccc(-c2ncn(-c3cc(OC)c(OC)c(OC)c3)n2)cc1F`, the inhibition at 10 µM in [1] came to 32.1%; in [2], 51.3%; in data set [3], 6.41%. Moreover, the IC50 is 17 µM in data set [4], 4.8 µM in data set [5] and 34 µM in data set [6]. Further, the IC50 at 24 h in [7] was more than 100 µM. Also, the outcome in data set [8], in [9], in [10], in [11] and in data set [12] was Active. For the same compound, the Stability result in data set [13], in data set [14], in data set [15], in data set [16] and in [17] was “Stable” each time. Moreover, the microsomal CLint in data set [18] was 13 µL/min/mg; in [19] it was 23 µL/min/mg; in data set [20], 41 µL/min/mg; in data set [21], more than 53 µL/min/mg; in data set [22], more than 86.1 µL/min/mg. Also, the half-life was less than 30 min in data set [23]; less than 30 min in [24]; 34 min in data set [25]; 60 min in [26]; more than 60 min in data set [27].

As to `COc1ccc(-c2ncn(-c3cc(OC)c(OC)c(OC)c3)n2)cc1OC`, the inhibition at 10 µM in data set [1] was 23.5%; in data set [2], 28.9%.

Take `COc1ccc(-n2cnc(-c3ccc(F)cc3)n2)cc1OC`: the inhibition at 10 µM came out at 16.8% in [1] and 17.6% in data set [2].

Take `COc1cccc2c1C(=O)c1c(O)c3c(c(O)c1C2=O)C[C@@](O)(C(=O)CO)C[C@@H]3O[C@H]1C[C@H](N)[C@H](O)[C@H](C)O1` [DOXORUBICIN]: the IC50 in data set [4] amounted to 1.7 µM; in data set [6] it was 1.2 µM. In addition, the inhibition at 1 µM in data set [28] stood at 37.9%; in [29], 45.5%; in data set [30], 45.5%.

On to `COc1cc(-n2cnc(-c3ccc4c(c3)OCO4)n2)cc(OC)c1OC`, for which the figures for the inhibition at 10 µM in [1] and in data set [2] were 17.9% and 21.2%, respectively.

In the case of `COc1ccc(-n2cnc(-c3ccc(F)c(F)c3)n2)cc1OC`, the inhibition at 10 µM in data set [1] was 7.98%; in data set [2] it was 16.1%.

Consider `COc1ccc(-c2ncn(-c3cc(OC)c(OC)c(OC)c3)n2)cn1`, for which the inhibition at 10 µM in [1] is 5.25%; in data set [2], 35.9%; in [3] it was 4.95%.

`c1ccc2c(-c3ncn(-c4ccc5c(c4)OCO5)n3)cccc2c1`: the inhibition at 10 µM is 15.3% in data set [1] and 5.71% in data set [2].

With `COc1ccc(-c2ncn(-c3ccccc3)n2)cc1`, the inhibition at 10 µM was 0% in data set [1], 0.853% in [2] and 0% in data set [3].

As to `COc1cc(-n2cnc(-c3ccc4nc[nH]c4c3)n2)cc(OC)c1OC`, the inhibition at 10 µM came to 31.6% in data set [1], 58.5% in data set [2] and 21.2% in data set [3]. Moreover, the IC50 was 15 µM in [4], 5.2 µM in data set [5] and 93 µM in data set [6]. Further, in data set [7], the IC50 at 24 h was more than 100 µM.

These data come from ChEMBL document CHEMBL6083223, “Development of di-arylated 1,2,4-triazole-based derivatives as therapeutic agents against breast cancer: synthesis and biological evaluation” (RSC Med Chem, 2024).
